From ChEMBL document CHEMBL3779815, “Synthesis of newer 1,2,3-triazole linked chalcone and flavone hybrid compounds and evaluation of their antimicrobial and cytotoxic activities” (Eur J Med Chem, 2016)
Values after ≈ are worked out from the molar mass of the structure shown.

Experiments:
Staphylococcus aureus = assay: Antibacterial activity against Staphylococcus aureus […] after 18 to 24 hrs by micro-dilution method; assay type: functional
Enterococcus faecalis = assay: Antibacterial activity against Enterococcus faecalis ATCC 29212 after 18 to 24 hrs by micro-dilution assay; assay type: functional
Escherichia coli = assay: Antibacterial activity against Escherichia coli ATCC 35218 after 18 to 24 hrs by micro-dilution method; assay type: functional
Pseudomonas aeruginosa = assay: Antibacterial activity against Pseudomonas aeruginosa […] after 18 to 24 hrs by micro-dilution method; assay type: functional
Shigella boydii = assay: Antibacterial activity against Shigella boydii clinical isolate after 18 to 24 hrs by micro-dilution method; assay type: functional
Klebsiella pneumoniae = assay: Antibacterial activity against Klebsiella pneumoniae ATCC 27736 after 18 to 24 hrs by micro-dilution method; assay type: functional
Candida albicans [1] = assay: Antifungal activity against Candida albicans ATCC 90028 after 18 to 24 hrs by micro-dilution method; assay type: functional
Outline: (§1)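 Microdilution MIC run as the antibacterial protocol but on Sabouraud dextrose […] pH 7.3±0.2; compounds 100 to 0.78 μg/mL in twofold steps; saline-prepared inocula 1-2 × 10⁷ cfu/mL, 0.01 mL added; 37 °C aerobic, 18-24 h; MIC read as lowest concentration without visible growth or turbidity; fluconazole reference.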

Candida albicans [2] = assay: Antifungal activity against Candida albicans clinical isolate after 18 to 24 hrs by micro-dilution method; assay type: functional; outline: as §1
Candida tropicalis = assay: Antifungal activity against Candida tropicalis ATCC 750 after 18 to 24 hrs by micro-dilution method; assay type: functional; outline: as §1
Candida parapsilosis = assay: Antifungal activity against Candida parapsilosis ATCC 22019 after 18 to 24 hrs by micro-dilution method; assay type: functional; conditions: Lodderomyces parapsilosis; outline: as §1
Cryptococcus neoformans = assay: Antifungal activity against Cryptococcus neoformans clinical isolate after 18 to 24 hrs by micro-dilution method; assay type: functional; outline: as §1
Arthrodermataceae = assay: Antifungal activity against Dermatophyte clinical isolate after 18 to 24 hrs by micro-dilution method; assay type: functional; outline: as §1
Aspergillus niger = assay: Antifungal activity against Aspergillus niger clinical isolate after 18 to 24 hrs by micro-dilution method; assay type: functional; outline: as §1
Aspergillus fumigatus = assay: Antifungal activity against Aspergillus fumigatus clinical isolate after 18 to 24 hrs by micro-dilution method; assay type: functional; outline: as §1
Plasmodium falciparum = assay: Antimalarial activity against erythrocytic stage of chloroquine sensitive Plasmodium falciparum 3D7 assessed as inhibition of parasitemia after 48 hrs by Giemsa staining based microscopic analysis; assay type: functional, organism-based; conditions: 3D7, 48 h
Outline: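 Asynchronous culture on human O⁺ erythrocytes, 1-1.5% parasitemia, 4% hematocrit, RPMI-1640 with HEPES, NaHCO₃, glutamine, gentamycin, Albumax II; drug 0.10-100 μg/mL, 48 h, 37 °C, medium changed at 24 h; triplicate wells; Giemsa thin smears, about 4,000 erythrocytes counted at 1,000X; % parasitemia inhibition versus control gives IC50.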

[3] = Cytotoxicity against human HuH7 cells after 72 hrs by MTT assay; assay type: cell-based, Huh-7
Outline: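 Huh-7 cells, 4 × 10³/well in DMEM with 10% FBS and penicillin-streptomycin-glutamine; eight 2-fold dilutions 100-0.78 μg/mL, 72 h; MTT added 2-4 h, then isopropanol/Triton X-100/HCl solubilization 2 h dark, RT; absorbance 570 nm; CC50 as mean of at least two experiments in duplicate.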

Row | Compound | MIC (Staphylococcus aureus) [µg/mL] | MIC (Enterococcus faecalis) [µg/mL] | MIC (Escherichia coli) [µg/mL] | MIC (Pseudomonas aeruginosa) [µg/mL] | MIC (Shigella boydii) [µg/mL] | MIC (Klebsiella pneumoniae) [µg/mL] | MIC (Candida albicans [1]) [µg/mL] | MIC (Candida albicans [2]) [µg/mL] | MIC (Candida tropicalis) [µg/mL] | MIC (Candida parapsilosis) [µg/mL] | MIC (Cryptococcus neoformans) [µg/mL] | MIC (Arthrodermataceae) [µg/mL] | MIC (Aspergillus niger) [µg/mL] | MIC (Aspergillus fumigatus) [µg/mL] | IC50 (Plasmodium falciparum) [µg/mL] | CC50 at 72 h [3] [µg/mL]
1 | COc1cc(O)c(C(=O)/C=C/c2ccc(OCc3cn(-c4ccc(F)cc4Cl)nn3)c(OC)c2)c(OC)c1 | 6.25 (≈ 11.6 µM) | 6.25 (≈ 11.6 µM) | 12.5 (≈ 23.2 µM) | 12.5 (≈ 23.2 µM) | 12.5 (≈ 23.2 µM) | 25 (≈ 46.3 µM) | 50 (≈ 92.6 µM) | > 100 | 100 (≈ 185 µM) | > 100 | > 100 | 25 (≈ 46.3 µM) | 100 (≈ 185 µM) | > 100 | 6.27 (≈ 11.6 µM) | > 100
2 | COc1cc(O)c(C(=O)/C=C/c2ccc(OC)c(OCc3cn(-c4ccc(F)cc4Cl)nn3)c2)c(OC)c1 | 100 (≈ 185 µM) | > 100 | > 100 | > 100 | > 100 | > 100 | > 100 | > 100 | > 100 | > 100 | > 100 | > 100 | > 100 | > 100 | 4.92 (≈ 9.11 µM) | > 100
3 | COc1cc(OC)c2c(=O)cc(-c3ccc(OCc4cn(-c5ccc(F)cc5F)nn4)c(OCc4cn(-c5ccc(F)cc5F)nn4)c3)oc2c1 | > 100 | 100 (≈ 143 µM) | > 100 | > 100 | > 100 | > 100 | 50 (≈ 71.4 µM) | > 100 | > 100 | 100 (≈ 143 µM) | > 100 | > 100 | > 100 | > 100 | 9.25 (≈ 13.2 µM) | > 100
4 | COc1cc(OC)c2c(=O)cc(-c3ccc(OCc4cn(-c5ccc(F)c(Cl)c5)nn4)c(OC)c3)oc2c1 | > 100 | > 100 | > 100 | > 100 | > 100 | > 100 | 12.5 (≈ 23.2 µM) | 12.5 (≈ 23.2 µM) | 12.5 (≈ 23.2 µM) | 12.5 (≈ 23.2 µM) | 6.25 (≈ 11.6 µM) | 12.5 (≈ 23.2 µM) | 50 (≈ 92.9 µM) | 50 (≈ 92.9 µM) | 4.48 (≈ 8.33 µM) | > 100
5 | COc1cc(O)c(C(=O)/C=C/c2ccc(OC)c(OCc3cn(-c4ccc(Cl)cc4)nn3)c2)c(OC)c1 | > 100 | 100 (≈ 192 µM) | 100 (≈ 192 µM) | > 100 | > 100 | > 100 | 12.5 (≈ 23.9 µM) | 12.5 (≈ 23.9 µM) | 6.25 (≈ 12 µM) | 12.5 (≈ 23.9 µM) | 12.5 (≈ 23.9 µM) | 12.5 (≈ 23.9 µM) | 25 (≈ 47.9 µM) | 25 (≈ 47.9 µM) | 11 (≈ 21.1 µM) | > 100
6 | COc1cc(O)c(C(=O)/C=C/c2ccc(OCc3cn(-c4ccc(F)cc4F)nn3)c(OC)c2)c(OC)c1 | 12.5 (≈ 23.9 µM) | 12.5 (≈ 23.9 µM) | 6.25 (≈ 11.9 µM) | 12.5 (≈ 23.9 µM) | 6.25 (≈ 11.9 µM) | 12.5 (≈ 23.9 µM) | > 100 | 50 (≈ 95.5 µM) | > 100 | 25 (≈ 47.8 µM) | 50 (≈ 95.5 µM) | > 100 | > 100 | > 100 | 3.58 (≈ 6.84 µM) | > 100
7 | COc1cc(OC)c2c(=O)cc(-c3ccc(OCc4cn(-c5ccc(F)cc5Cl)nn4)c(OCc4cn(-c5ccc(F)cc5Cl)nn4)c3)oc2c1 | > 100 | > 100 | > 100 | > 100 | > 100 | > 100 | 12.5 (≈ 17 µM) | 12.5 (≈ 17 µM) | 6.25 (≈ 8.52 µM) | 12.5 (≈ 17 µM) | 12.5 (≈ 17 µM) | 6.25 (≈ 8.52 µM) | 12.5 (≈ 17 µM) | 12.5 (≈ 17 µM) | 14.5 (≈ 19.7 µM) | > 100
8 | COc1cc(OC)c2c(=O)cc(-c3ccc(OCc4cn(-c5ccc(F)cc5F)nn4)c(OC)c3)oc2c1 | > 100 | > 100 | > 100 | > 100 | > 100 | > 100 | > 100 | > 100 | > 100 | > 100 | > 100 | > 100 | > 100 | > 100 | 4.79 (≈ 9.19 µM) | > 100
9 | COc1cc(O)c(C(=O)/C=C/c2ccc(OC)c(OCc3cn(-c4ccc(F)cc4F)nn3)c2)c(OC)c1 | 100 (≈ 191 µM) | 25 (≈ 47.8 µM) | 50 (≈ 95.5 µM) | > 100 | 12.5 (≈ 23.9 µM) | > 100 | > 100 | > 100 | > 100 | > 100 | > 100 | > 100 | 50 (≈ 95.5 µM) | 50 (≈ 95.5 µM) | 9.54 (≈ 18.2 µM) | > 100
10 | COc1cc(O)c(C(=O)/C=C/c2ccc(OCc3cn(-c4ccc(F)c(Cl)c4)nn3)c(OCc3cn(-c4ccc(F)c(Cl)c4)nn3)c2)c(OC)c1 | > 100 | 100 (≈ 136 µM) | > 100 | > 100 | 100 (≈ 136 µM) | > 100 | > 100 | > 100 | > 100 | > 100 | > 100 | > 100 | > 100 | > 100 | 10.9 (≈ 14.8 µM) | > 100
11 | COc1cc(O)c(C(=O)/C=C/c2ccc(OCc3cn(-c4ccc(F)cc4F)nn3)c(OCc3cn(-c4ccc(F)cc4F)nn3)c2)c(OC)c1 | 12.5 (≈ 17.8 µM) | 6.25 (≈ 8.9 µM) | 6.25 (≈ 8.9 µM) | 12.5 (≈ 17.8 µM) | 6.25 (≈ 8.9 µM) | 12.5 (≈ 17.8 µM) | 6.25 (≈ 8.9 µM) | 6.25 (≈ 8.9 µM) | 12.5 (≈ 17.8 µM) | 12.5 (≈ 17.8 µM) | 6.25 (≈ 8.9 µM) | 12.5 (≈ 17.8 µM) | 25 (≈ 35.6 µM) | 25 (≈ 35.6 µM) | 8.86 (≈ 12.6 µM) | > 100
12 | C[C@@H]1CC[C@H]2[C@@H](C)C(=O)O[C@@H]3O[C@@]4(C)CC[C@@H]1[C@]32OO4 [ARTEMISININ] |  |  |  |  |  |  |  |  |  |  |  |  |  |  | 0.00112 (≈ 0.00396 µM) | > 100
13 | OC(Cn1cncn1)(Cn1cncn1)c1ccc(F)cc1F [FLUCONAZOLE] |  |  |  |  |  |  | 0.5 (≈ 1.63 µM) | 0.5 (≈ 1.63 µM) | 0.5 (≈ 1.63 µM) | 0.5 (≈ 1.63 µM) | 2 (≈ 6.53 µM) | 4 (≈ 13.1 µM) | 2 (≈ 6.53 µM) | 2 (≈ 6.53 µM) |  | 
